Results reported in ChEMBL document CHEMBL4177764 (J Med Chem, 2018).
The source made the active and inactive calls. No cut-off for these calls is given here.

Assays:
[1] = tested on: NCI-H3122; test: Antiproliferative activity against human NCI-H3122 cells after 72 hrs by CellTiter-Glo luminescent cell viability assay; assay type: functional, cell-based
[2] = target: T1, ALK tyrosine kinase receptor (Homo sapiens, UniProt Q9UM73); test: Induction of ALK degradation in human KARPAS299 cells after 16 hrs by immunoblot method; assay type: cell-based
Method in brief: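 H3122 and Karpas 299 cells were given a dose titration for 16 h. ALK and Aurora A were then read by immunoblot. DC50 was calculated from the titrations, two independent experiments.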
Target sequence in this assay (Q9UM73 whole entry): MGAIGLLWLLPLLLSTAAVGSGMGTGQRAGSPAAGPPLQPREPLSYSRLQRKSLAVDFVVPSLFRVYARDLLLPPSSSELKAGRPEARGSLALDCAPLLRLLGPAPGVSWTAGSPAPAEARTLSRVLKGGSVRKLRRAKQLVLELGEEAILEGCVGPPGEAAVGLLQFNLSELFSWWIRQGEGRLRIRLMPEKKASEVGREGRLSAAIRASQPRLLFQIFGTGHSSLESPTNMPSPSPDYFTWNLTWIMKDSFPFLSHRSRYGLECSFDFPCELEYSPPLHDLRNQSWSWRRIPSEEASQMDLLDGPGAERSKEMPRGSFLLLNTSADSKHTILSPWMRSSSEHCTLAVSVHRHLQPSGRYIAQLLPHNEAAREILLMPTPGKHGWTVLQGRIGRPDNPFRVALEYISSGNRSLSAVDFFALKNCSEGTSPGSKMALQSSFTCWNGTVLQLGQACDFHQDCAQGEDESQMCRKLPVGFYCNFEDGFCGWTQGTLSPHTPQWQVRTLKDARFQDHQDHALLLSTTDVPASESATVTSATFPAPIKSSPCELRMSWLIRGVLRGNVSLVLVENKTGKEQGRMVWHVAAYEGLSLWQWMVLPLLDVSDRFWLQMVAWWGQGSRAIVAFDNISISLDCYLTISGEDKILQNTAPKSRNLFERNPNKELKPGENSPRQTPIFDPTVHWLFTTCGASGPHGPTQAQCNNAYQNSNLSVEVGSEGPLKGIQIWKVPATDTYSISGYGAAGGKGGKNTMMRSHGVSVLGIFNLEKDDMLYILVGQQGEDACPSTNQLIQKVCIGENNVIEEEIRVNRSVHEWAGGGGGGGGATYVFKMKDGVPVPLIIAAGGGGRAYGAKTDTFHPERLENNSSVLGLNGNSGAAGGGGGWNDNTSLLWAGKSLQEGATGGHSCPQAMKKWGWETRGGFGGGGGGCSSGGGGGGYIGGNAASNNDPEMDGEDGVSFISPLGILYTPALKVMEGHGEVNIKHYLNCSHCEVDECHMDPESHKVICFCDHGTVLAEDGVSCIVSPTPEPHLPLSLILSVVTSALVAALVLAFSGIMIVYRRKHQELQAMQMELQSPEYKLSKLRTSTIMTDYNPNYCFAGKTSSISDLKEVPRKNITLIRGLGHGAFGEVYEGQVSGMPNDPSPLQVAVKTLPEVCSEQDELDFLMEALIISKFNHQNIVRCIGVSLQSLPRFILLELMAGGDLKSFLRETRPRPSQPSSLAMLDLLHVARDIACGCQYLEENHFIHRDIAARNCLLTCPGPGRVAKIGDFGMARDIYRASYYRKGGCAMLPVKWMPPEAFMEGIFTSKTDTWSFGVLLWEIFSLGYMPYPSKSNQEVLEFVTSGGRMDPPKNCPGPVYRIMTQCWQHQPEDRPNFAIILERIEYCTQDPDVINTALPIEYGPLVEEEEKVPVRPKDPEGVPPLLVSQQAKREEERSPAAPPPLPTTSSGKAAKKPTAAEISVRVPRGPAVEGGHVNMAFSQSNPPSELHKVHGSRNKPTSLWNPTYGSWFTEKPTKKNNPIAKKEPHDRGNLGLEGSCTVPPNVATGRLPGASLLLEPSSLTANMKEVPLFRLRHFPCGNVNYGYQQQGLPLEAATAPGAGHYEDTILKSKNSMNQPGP

[3] = target: T1, ALK tyrosine kinase receptor; test: Induction of ALK degradation in human NCI-H3122 cells at 250 nM after 16 hrs in presence of proteasome inhibitor carfilzomib by immunoblot method; assay type: cell-based
Target sequence in this assay (Q9UM73 19-1620 limits assumed): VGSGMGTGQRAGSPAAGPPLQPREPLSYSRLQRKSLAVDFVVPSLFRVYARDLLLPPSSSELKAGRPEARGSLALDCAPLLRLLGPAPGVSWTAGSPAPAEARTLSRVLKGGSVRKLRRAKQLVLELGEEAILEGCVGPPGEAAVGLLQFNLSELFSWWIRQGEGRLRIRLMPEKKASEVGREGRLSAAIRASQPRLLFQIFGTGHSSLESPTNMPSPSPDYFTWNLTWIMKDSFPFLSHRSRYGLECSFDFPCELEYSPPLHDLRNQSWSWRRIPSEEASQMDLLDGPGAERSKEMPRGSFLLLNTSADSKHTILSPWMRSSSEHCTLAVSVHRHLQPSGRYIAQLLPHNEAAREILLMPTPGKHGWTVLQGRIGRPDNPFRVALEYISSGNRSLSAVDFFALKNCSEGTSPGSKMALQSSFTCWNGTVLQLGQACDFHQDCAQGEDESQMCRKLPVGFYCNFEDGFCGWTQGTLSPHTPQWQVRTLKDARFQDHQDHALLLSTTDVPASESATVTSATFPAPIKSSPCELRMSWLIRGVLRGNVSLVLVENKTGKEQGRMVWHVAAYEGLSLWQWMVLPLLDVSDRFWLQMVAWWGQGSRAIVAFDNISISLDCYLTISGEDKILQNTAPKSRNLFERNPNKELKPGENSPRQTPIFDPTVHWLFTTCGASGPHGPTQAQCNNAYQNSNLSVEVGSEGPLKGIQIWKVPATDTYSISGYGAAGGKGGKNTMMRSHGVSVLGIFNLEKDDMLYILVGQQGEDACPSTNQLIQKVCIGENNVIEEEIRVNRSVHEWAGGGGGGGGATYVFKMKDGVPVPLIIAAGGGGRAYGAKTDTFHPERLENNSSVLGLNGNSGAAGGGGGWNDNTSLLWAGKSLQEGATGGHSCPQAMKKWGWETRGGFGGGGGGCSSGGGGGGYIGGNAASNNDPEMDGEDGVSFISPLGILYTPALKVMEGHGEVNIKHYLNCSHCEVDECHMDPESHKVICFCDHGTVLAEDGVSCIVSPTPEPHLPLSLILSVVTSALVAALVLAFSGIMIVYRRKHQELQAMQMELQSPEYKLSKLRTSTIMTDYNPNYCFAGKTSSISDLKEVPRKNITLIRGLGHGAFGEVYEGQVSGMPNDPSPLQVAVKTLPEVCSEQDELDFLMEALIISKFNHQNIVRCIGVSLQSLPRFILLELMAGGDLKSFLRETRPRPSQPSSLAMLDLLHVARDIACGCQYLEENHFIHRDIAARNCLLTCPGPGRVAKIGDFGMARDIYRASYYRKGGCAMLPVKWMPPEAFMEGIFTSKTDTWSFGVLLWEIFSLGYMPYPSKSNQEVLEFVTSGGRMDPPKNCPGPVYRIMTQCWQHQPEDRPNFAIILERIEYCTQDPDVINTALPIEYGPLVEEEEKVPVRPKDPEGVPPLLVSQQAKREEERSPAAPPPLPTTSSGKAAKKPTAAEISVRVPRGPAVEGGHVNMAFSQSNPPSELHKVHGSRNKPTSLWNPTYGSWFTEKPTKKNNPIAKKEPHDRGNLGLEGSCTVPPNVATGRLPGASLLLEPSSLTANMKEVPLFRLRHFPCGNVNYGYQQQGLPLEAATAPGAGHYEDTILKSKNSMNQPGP

[4] = target: T2, Aurora kinase A (Homo sapiens) (UniProt O14965); test: Induction of aurora A degradation in human NCI-H3122 cells at 250 nM after 16 hrs in presence of proteasome inhibitor carfilzomib by immunoblot method; assay type: cell-based
T2 sequence (whole entry): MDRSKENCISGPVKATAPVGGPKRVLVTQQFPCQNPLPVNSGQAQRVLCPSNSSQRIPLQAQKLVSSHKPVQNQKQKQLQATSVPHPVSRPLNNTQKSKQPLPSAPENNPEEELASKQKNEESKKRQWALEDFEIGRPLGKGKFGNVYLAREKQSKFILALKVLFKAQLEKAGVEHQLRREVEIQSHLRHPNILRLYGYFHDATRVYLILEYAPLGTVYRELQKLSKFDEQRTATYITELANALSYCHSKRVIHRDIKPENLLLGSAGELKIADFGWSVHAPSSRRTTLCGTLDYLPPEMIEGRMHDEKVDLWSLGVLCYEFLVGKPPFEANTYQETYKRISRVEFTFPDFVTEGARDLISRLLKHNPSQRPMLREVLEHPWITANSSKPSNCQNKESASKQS

[5] = target: T2, Aurora kinase A (Homo sapiens); test: Induction of aurora A degradation in human KARPAS299 cells at 250 nM after 16 hrs in presence of proteasome inhibitor carfilzomib by immunoblot method; assay type: cell-based
[6] = target: T1, ALK tyrosine kinase receptor; test: Induction of ALK degradation in human KARPAS299 cells at 250 nM after 16 hrs in presence of […] inhibitor MLN4924 by immunoblot method; assay type: cell-based
Target sequence in this assay (Q9UM73 19-1620 limits assumed): as the sequence (Q9UM73 19-1620 limits assumed) above

[7] = target: T2, Aurora kinase A (Homo sapiens); test: Induction of aurora A degradation in human NCI-H3122 cells at 250 nM after 16 hrs in presence of […] inhibitor MLN4924 by immunoblot method; assay type: cell-based
[8] = target: T1, ALK tyrosine kinase receptor; test: Induction of ALK degradation in human NCI-H3122 cells at 250 nM after 16 hrs in presence of pomalidomide by immunoblot method; assay type: cell-based
Target sequence in this assay (Q9UM73 19-1620 limits assumed): as the sequence (Q9UM73 19-1620 limits assumed) above

[9] = target: T1, ALK tyrosine kinase receptor; test: Induction of ALK degradation in human KARPAS299 cells at 250 nM after 16 hrs in presence of pomalidomide by immunoblot method; assay type: cell-based
Target sequence in this assay (Q9UM73 19-1620 limits assumed): as the sequence (Q9UM73 19-1620 limits assumed) above

[10] = target: T1, ALK tyrosine kinase receptor; test: Induction of ALK degradation in human KARPAS299 cells at 250 nM after 16 hrs in presence of ALK inhibitor LDK378 by immunoblot method; assay type: cell-based
Target sequence in this assay (Q9UM73 19-1620 limits assumed): as the sequence (Q9UM73 19-1620 limits assumed) above

[11] = tested on: SH-SY5Y; test: Antiproliferative activity against human SH-SY5Y cells after 72 hrs by CellTiter-Glo luminescent cell viability assay; assay type: functional, cell-based
[12] = species: Homo sapiens; test: Antiproliferative activity against human CHLA20 cells after 72 hrs by CellTiter-Glo luminescent cell viability assay; assay type: functional, cell-based
[13] = species: Homo sapiens; test: Antiproliferative activity against human CHLA20 cells after 72 hrs in presence of ABCB1 shRNA by CellTiter-Glo luminescent cell viability assay; assay type: functional, cell-based
[14] = target: T1, ALK tyrosine kinase receptor; test: Induction of ALK degradation in human Kelly cells after 16 hrs by immunoblot method; assay type: cell-based
Method in brief: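 Kelly neuroblastoma cells (ABCB1-low) were given a 16 hr dose titration. ALK and Aurora A were then read by western blot. DC50 was determined from two independent experiments.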
Target sequence in this assay (Q9UM73 whole entry): as the sequence (Q9UM73 whole entry) above

[15] = target: T2, Aurora kinase A (Homo sapiens); test: Induction of aurora A degradation in human Kelly cells at 100 nM after 16 hrs in presence of proteasome inhibitor carfilzomib by immunoblot method; assay type: cell-based
Method in brief: (§1)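 Cells were pre-treated for 2 h with DMSO, carfilzomib, MLN4924 or pomalidomide, then treated with compound for 16 h, with immunoblot read-out. CHLA20 cells also received 125 nM tariquidar throughout.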

[16] = target: T2, Aurora kinase A (Homo sapiens); test: Induction of aurora A degradation in human Kelly cells at 100 nM after 16 hrs in presence of […] inhibitor MLN4924 by immunoblot method; assay type: cell-based; method in brief: as §1
[17] = target: T2, Aurora kinase A (Homo sapiens); test: Induction of aurora A degradation in human Kelly cells at 100 nM after 16 hrs in presence of pomalidomide by immunoblot method; assay type: cell-based; method in brief: as §1
[18] = target: T1, ALK tyrosine kinase receptor; test: Induction of ALK degradation in human Kelly cells at 100 nM after 16 hrs in presence of pomalidomide by immunoblot method; assay type: cell-based
Method in brief: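 Kelly cells were pre-treated for 2 h with DMSO, carfilzomib, MLN4924, pomalidomide, TAE684 or LDK378. Degrader treatment followed for 16 h, and ALK was read by immunoblot.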
Target sequence in this assay (Q9UM73 19-1620 limits assumed): as the sequence (Q9UM73 19-1620 limits assumed) above

[19] = target: T1, ALK tyrosine kinase receptor; test: Induction of ALK degradation in human CHLA20 cells at 100 nM after 16 hrs in presence of ALK inhibitor TAE684 and ABCB1 inhibitor tariquidar by immunoblot method; assay type: cell-based
Method in brief: (§2)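 CHLA20 cells were kept with 125 nM tariquidar and pre-treated for 2 h with DMSO, carfilzomib, MLN4924, pomalidomide, TAE684 or LDK378. A 16 h degrader treatment followed, with immunoblot readout of ALK.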

[20] = target: T1, ALK tyrosine kinase receptor; test: Induction of ALK degradation in human CHLA20 cells at 100 nM after 16 hrs in presence of ALK inhibitor LDK378 and ABCB1 inhibitor tariquidar by immunoblot method; assay type: cell-based; method in brief: as §2
[21] = target: T1, ALK tyrosine kinase receptor; test: Induction of ALK degradation in human Kelly cells at 100 nM after 4 hrs by immunoblot method; assay type: cell-based
Method in brief: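 Kelly cells were treated with 100 nM compound for varying times and lysed at each time point. ALK levels were read by immunoblot.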

[22] = target: Focal adhesion kinase 1 (Homo sapiens) (UniProt Q05397); test: Induction of PTK2 degradation in human KARPAS299 cells at 0.01 to 1 uM after 16 hrs by immunoblot method; assay type: cell-based
[23] = target: Tyrosine-protein kinase Fer (Homo sapiens) (UniProt P16591); test: Induction of FER degradation in human NCI-H3122 cells at 0.01 to 1 uM after 16 hrs by immunoblot method; assay type: cell-based
[24] = target: Ribosomal protein S6 kinase alpha-1 (Homo sapiens) (UniProt Q15418); test: Induction of RPS6KA1 degradation in human KARPAS299 cells at 0.01 to 1 uM after 16 hrs by immunoblot method; assay type: cell-based
[25] = target: Focal adhesion kinase 1 (Homo sapiens) (UniProt Q05397); test: Induction of PTK2 degradation in human Kelly cells at 10 to 160 nM after 16 hrs by immunoblot method; assay type: cell-based
[26] = target: Tyrosine-protein kinase Fer (Homo sapiens) (UniProt P16591); test: Induction of FER degradation in human Kelly cells at 10 to 160 nM after 16 hrs by immunoblot method; assay type: cell-based
[27] = target: Ribosomal protein S6 kinase alpha-1 (Homo sapiens) (UniProt Q15418); test: Induction of RPS6KA1 degradation in human Kelly cells at 10 to 160 nM after 16 hrs by immunoblot method; assay type: cell-based
[28] = target: T2, Aurora kinase A (Homo sapiens); test: Induction of aurora A degradation in human NCI-H3122 cells at 250 nM measured over 2 to 16 hrs by immunoblot method; assay type: cell-based
[29] = target: Ribosomal protein S6 kinase alpha-1 (Homo sapiens) (UniProt Q15418); test: Induction of RPS6KA1 degradation in human Kelly cells at 100 nM measured over 2 to 16 hrs by immunoblot method; assay type: cell-based
[30] = target: T2, Aurora kinase A (Homo sapiens); test: Induction of aurora A degradation in human Kelly cells at 100 nM measured over 2 to 16 hrs by immunoblot method; assay type: cell-based
Method in brief: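 Kelly cells were given 100 nM compound for varying times, and lysates were immunoblotted for Aurora A.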

Sequence of Focal adhesion kinase 1 (Homo sapiens) (Q05397 2-1052 limits assumed): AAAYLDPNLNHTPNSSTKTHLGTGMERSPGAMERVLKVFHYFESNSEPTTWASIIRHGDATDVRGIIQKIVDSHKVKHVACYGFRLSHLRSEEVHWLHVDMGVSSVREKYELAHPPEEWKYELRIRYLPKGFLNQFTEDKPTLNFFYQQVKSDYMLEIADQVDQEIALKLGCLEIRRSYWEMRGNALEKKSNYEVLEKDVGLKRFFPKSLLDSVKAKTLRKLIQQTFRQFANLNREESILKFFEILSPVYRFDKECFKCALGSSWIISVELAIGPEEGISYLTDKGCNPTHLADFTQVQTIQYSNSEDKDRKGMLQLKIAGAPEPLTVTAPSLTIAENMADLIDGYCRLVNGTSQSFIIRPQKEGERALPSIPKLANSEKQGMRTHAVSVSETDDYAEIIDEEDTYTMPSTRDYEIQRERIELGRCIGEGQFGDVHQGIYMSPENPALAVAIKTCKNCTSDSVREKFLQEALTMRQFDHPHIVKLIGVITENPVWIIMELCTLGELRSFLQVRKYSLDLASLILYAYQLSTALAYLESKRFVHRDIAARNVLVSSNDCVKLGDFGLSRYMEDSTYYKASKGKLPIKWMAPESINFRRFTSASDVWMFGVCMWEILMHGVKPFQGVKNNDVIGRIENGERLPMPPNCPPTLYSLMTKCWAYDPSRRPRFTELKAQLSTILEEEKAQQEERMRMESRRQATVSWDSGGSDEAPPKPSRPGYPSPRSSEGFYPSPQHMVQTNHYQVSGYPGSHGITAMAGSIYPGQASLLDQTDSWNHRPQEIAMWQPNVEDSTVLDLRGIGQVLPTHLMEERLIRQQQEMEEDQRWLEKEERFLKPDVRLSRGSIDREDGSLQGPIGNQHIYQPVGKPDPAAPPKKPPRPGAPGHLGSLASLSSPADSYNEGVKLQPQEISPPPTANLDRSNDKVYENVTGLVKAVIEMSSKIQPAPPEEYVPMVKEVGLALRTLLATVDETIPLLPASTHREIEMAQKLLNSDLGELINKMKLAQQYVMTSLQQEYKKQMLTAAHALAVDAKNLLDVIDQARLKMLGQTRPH

Row | DC50 [2] | Activity [3] | Activity [4] | Activity [5] | Activity [6] | Activity [7] | Activity [8] | Activity [9] | Activity [10] | DC50 [14] | Activity [15] | Activity [16] | Activity [17] | Activity [18] | Activity [19] | Activity [20] | Structure (SMILES) | Activity [1] | Activity [11] | Activity [12] | Activity [13] | further results
1 | 180 nM | inactive | inactive | inactive | inactive | inactive | inactive | inactive | inactive | 50 nM | inactive | inactive | inactive | inactive | inactive | inactive | COc1cc(N2CCN(CCOCCOCCNC(=O)CNc3cccc4c3C(=O)N(C3CCC(=O)NC3=O)C4=O)CC2)ccc1Nc1ncc(Cl)c(Nc2ccccc2S(=O)(=O)C(C)C)n1 (stereo not given) | Active | inactive | inactive | Active | Activity [21]: inactive; Activity [22]: Active; Activity [23]: Active; Activity [24]: Active; Activity [25]: Active; Activity [26]: Active; Activity [27]: Active; Activity [28]: Active; Activity [29]: Active; Activity [30]: Active
2 | 40 nM | inactive | inactive | inactive | inactive | inactive | inactive | inactive | inactive | 50 nM | inactive | inactive | inactive | inactive | inactive | inactive | Cc1cc(Nc2ncc(Cl)c(Nc3ccccc3S(=O)(=O)C(C)C)n2)c(OC(C)C)cc1C1CCN(CCOCCOCCNC(=O)CNc2cccc3c2C(=O)N(C2CCC(=O)NC2=O)C3=O)CC1 (stereo not given) | Active | inactive | inactive | Active | Activity [21]: inactive; Activity [22]: Active; Activity [23]: Active; Activity [24]: Active; Activity [25]: Active; Activity [26]: Active; Activity [27]: Active; Activity [28]: Active; Activity [29]: Active; Activity [30]: Active
